Assay [1] concerns the target T1, Cannabinoid receptor 1 (Homo sapiens, UniProt P21554). The assay can be described thus: Antagonist activity at human CB1 receptor expressed in CHO-RD-HGA16 cells assessed as inhibition of CP55940-induced calcium mobilization incubated for 15 mins prior to CP55940 addition by FLIPR assay. It counts as functional, cell-based.
The target in assay [2] is Cannabinoid receptor 2 (Homo sapiens) (UniProt P34972). The assay can be described thus: Antagonist activity at human CB2 receptor expressed in CHO-RD-HGA16 cells assessed as inhibition of CP55940-induced calcium mobilization at 10 uM incubated for 15 mins prior to CP55940 addition by FLIPR assay. It counts as functional, cell-based.
Sequence of Cannabinoid receptor 2 (Homo sapiens) (P34972 whole entry): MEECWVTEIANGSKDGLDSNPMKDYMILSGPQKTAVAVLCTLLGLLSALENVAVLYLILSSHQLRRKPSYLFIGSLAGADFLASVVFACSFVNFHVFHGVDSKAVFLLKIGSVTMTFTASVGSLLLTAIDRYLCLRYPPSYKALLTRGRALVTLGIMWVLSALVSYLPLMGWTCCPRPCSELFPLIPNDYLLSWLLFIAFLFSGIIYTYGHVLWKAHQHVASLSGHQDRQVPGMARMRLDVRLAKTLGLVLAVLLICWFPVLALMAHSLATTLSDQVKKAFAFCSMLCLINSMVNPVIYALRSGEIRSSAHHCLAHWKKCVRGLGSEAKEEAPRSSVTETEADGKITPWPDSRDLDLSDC
In assay [3] the target is T1, Cannabinoid receptor 1. Kind of assay: Agonist activity at human CB1 receptor expressed in CHO-RD-HGA16 cells at 10 uM after 15 mins by FLIPR assay relative to CP55940. The format is cell-based. An outline of the steps:
(§1)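 Stably transfected CHO-RD-HGA16 cells (human CB1, or CB2 for line 2) seeded the day before (CB1 25,000, CB2 30,000 cells/well), cultured overnight at 37°C, 5% CO2. Loaded 45 min at 37°C with Calcium 5 dye in HBSS/20 mM HEPES/2.5 mM probenecid, pH 7.4.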

In assay [4] the target is Cannabinoid receptor 2 (Homo sapiens) (UniProt P34972). The assay can be described thus: Agonist activity at human CB2 receptor expressed in CHO-RD-HGA16 cells at 10 uM after 15 mins by FLIPR assay relative to CP55940. It counts as cell-based. The procedure, abridged: as §1
Assay [5] deals with T1, Cannabinoid receptor 1. Kind of assay: Allosteric modulation of human CB1 receptor expressed in CHO-RD-HGA16 cells assessed as reduction of CP55940 Emax by calcium mobilization assay. It counts as functional, cell-based. The procedure, abridged: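 CB1-expressing CHO-RD-HGA16 cells seeded at 25,000/well the previous day and loaded with Calcium 5 dye for 45 min at 37°C (HBSS, 20 mM HEPES, 2.5 mM probenecid, pH 7.4). Pretreated 15 min at 37°C with a single concentration of test compound, then serial dilutions of CP55,940 added on FLIPR Tetra. Fluorescence plotted against agonist concentration.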

T1 sequence (P21554 whole entry): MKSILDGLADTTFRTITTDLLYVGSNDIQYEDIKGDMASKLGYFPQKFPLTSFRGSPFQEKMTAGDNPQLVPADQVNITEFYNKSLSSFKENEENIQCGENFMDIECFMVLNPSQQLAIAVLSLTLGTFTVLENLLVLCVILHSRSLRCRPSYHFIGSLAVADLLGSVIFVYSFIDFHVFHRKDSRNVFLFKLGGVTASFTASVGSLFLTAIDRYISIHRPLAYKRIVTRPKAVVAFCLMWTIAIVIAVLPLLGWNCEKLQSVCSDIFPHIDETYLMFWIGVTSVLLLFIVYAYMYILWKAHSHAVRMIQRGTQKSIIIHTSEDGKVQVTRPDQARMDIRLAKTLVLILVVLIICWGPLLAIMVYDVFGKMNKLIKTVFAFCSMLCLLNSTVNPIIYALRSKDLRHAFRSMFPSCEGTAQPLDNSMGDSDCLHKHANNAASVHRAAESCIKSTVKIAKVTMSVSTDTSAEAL

With `CCc1c(C(=O)NCCc2ccc(Cl)cc2)[nH]c2ccc(Cl)cc12`, the 50% inhibitory concentration (IC50) on Cannabinoid receptor 1 [1] was determined as 2500 nM. Besides, in assay [2], the inhibition is -4.8%. Moreover, the Activity (on Cannabinoid receptor 1 [3]; in assay [4]) was < 30% throughout.

`CCN(CC)c1ccc(CCNC(=O)c2cc3cc(F)ccc3[nH]2)cc1`: at Cannabinoid receptor 1 [1], the concentration for half-maximal inhibition (IC50) stood at 318 nM. For the same molecule, the Activity (on Cannabinoid receptor 1 [3]; in assay [4]) was < 30% each time.

In the case of `CCc1c(C(=O)NCCc2ccc(OC)c(O)c2)[nH]c2ccc(Cl)cc12`, the IC50 on Cannabinoid receptor 1 [1] is > 10000 nM. In addition, the inhibition in assay [2] is -7%. Moreover, the Activity (on Cannabinoid receptor 1 [3]; in assay [4]) was < 30% throughout.

As for `CCc1c(C(=O)NCCc2ccc3c(c2)OCO3)[nH]c2ccc(Cl)cc12`, at Cannabinoid receptor 1 [1], the concentration for half-maximal inhibition (IC50) is 4320 nM. Also, the inhibition in assay [2] came out at 25.8%. Besides, the Activity (on Cannabinoid receptor 1 [3]; in assay [4]) was < 30% throughout.

As to `CCCCCC(=O)Nc1ccc(CCNC(=O)c2[nH]c3ccc(Cl)cc3c2CC)cc1`, the IC50 at Cannabinoid receptor 1 [1] is > 10000 nM. The inhibition in assay [2] was 1%. The Activity (at Cannabinoid receptor 1 [3]; in assay [4]) was < 30% each time.

For the molecule `CCCC(=O)Nc1ccc(CCNC(=O)c2[nH]c3ccc(Cl)cc3c2CC)cc1`, the IC50 on Cannabinoid receptor 1 [1] is > 10000 nM. Also, the inhibition in assay [2] came to 43%. Also, the Activity (at Cannabinoid receptor 1 [3]; in assay [4]) was < 30% each time.

`CCc1c(C(=O)NCCc2ccc(N(CC)CC)cc2)[nH]c2ccc(F)cc12`: at Cannabinoid receptor 1 [1], the IC50 worked out at 361 nM. Besides, the Activity (at Cannabinoid receptor 1 [3]; in assay [4]) was < 30% each time.

Turning to `CCc1c(C(=O)NCCc2cccc(OC)c2)[nH]c2ccc(Cl)cc12`, the IC50 at Cannabinoid receptor 1 [1] amounted to 2100 nM. Moreover, in assay [2], the inhibition is -6%. In addition, the Activity (on Cannabinoid receptor 1 [3]; in assay [4]) was < 30% in each case.

For the molecule `CCc1c(C(=O)NCCc2ccc(N3CCCCC3)cc2)[nH]c2ccc(Cl)cc12`, at Cannabinoid receptor 1 [1], the IC50 stood at 853 nM. Besides, the figures for the Activity (on Cannabinoid receptor 1 [3]; in assay [4]; at Cannabinoid receptor 1 [5]) were < 30%, < 30% and “Dose-dependent effect”, respectively.

On to `CCc1c(C(=O)NCCc2ccc(Cl)c(Cl)c2)[nH]c2ccc(Cl)cc12`, for which the IC50 at Cannabinoid receptor 1 [1] worked out at 2170 nM. Moreover, in assay [2], the inhibition is -3.2%. In addition, the Activity (at Cannabinoid receptor 1 [3]; in assay [4]) was < 30% each time.

In the case of `CCc1c(C(=O)N2CCN(c3ccccc3)CC2)[nH]c2ccc(Cl)cc12`, the half-maximal inhibitory concentration (IC50) at Cannabinoid receptor 1 [1] is > 10000 nM. Further, the Activity (on Cannabinoid receptor 1 [3]; in assay [4]) was < 30% each time.

Regarding `CCN(CC)c1ccc(CCNC(=O)c2cc3cc(Cl)ccc3[nH]2)cc1`, the IC50 at Cannabinoid receptor 1 [1] is 79 nM. In assay [2], the inhibition was determined as 0.7%. Besides, the Activity is < 30% at Cannabinoid receptor 1 [3], < 30% in assay [4] and “Dose-dependent effect” at Cannabinoid receptor 1 [5].

For the molecule `CCc1c(C(=O)NCCc2ccc(NC(C)=O)cc2)[nH]c2ccc(Cl)cc12`, the IC50 at Cannabinoid receptor 1 [1] is > 10000 nM. Further, in assay [2], the inhibition was -3.3%. Further, the Activity (on Cannabinoid receptor 1 [3]; in assay [4]) was < 30% in each case.

As for `CCc1c(C(=O)Nc2cccc(-c3cccc(N(C)C)n3)c2)[nH]c2ccc(Cl)cc12`, the half-maximal inhibitory concentration (IC50) on Cannabinoid receptor 1 [1] is > 10000 nM. Besides, the Activity (on Cannabinoid receptor 1 [3]; in assay [4]) was < 30% throughout.

Turning to `CCc1c(C(=O)NCCc2ccc([N+](=O)[O-])cc2)[nH]c2ccc(Cl)cc12`, at Cannabinoid receptor 1 [1], the IC50 was 5740 nM. Further, the inhibition in assay [2] was determined as 34.8%. The Activity (on Cannabinoid receptor 1 [3]; in assay [4]) was < 30% each time.

With `CCc1c(C(=O)NCCc2ccc(N3CCCCC3)cc2)[nH]c2ccc(F)cc12`, the half-inhibitory concentration (IC50) on Cannabinoid receptor 1 [1] stood at 605 nM. Besides, the Activity (at Cannabinoid receptor 1 [3]; in assay [4]) was < 30% in each case.

With `CCc1c(C(=O)NCCc2ccc(N(CC)CC)cc2)[nH]c2ccc(Cl)cc12`, the IC50 at Cannabinoid receptor 1 [1] came out at 483 nM. Further, the Activity (at Cannabinoid receptor 1 [3]; in assay [4]) was < 30% each time.

Take `CCc1c(C(=O)NCCc2ccc(N(C)C)cc2)[nH]c2ccc(Cl)cc12`: on Cannabinoid receptor 1 [1], the concentration for half-maximal inhibition (IC50) was 787 nM. Moreover, the Activity (at Cannabinoid receptor 1 [3]; in assay [4]) was < 30% in each case.

Regarding `CCc1c(C(=O)NCCc2cccc(Cl)c2)[nH]c2ccc(Cl)cc12`, the IC50 on Cannabinoid receptor 1 [1] is 831 nM. Further, in assay [2], the inhibition is 24.8%. Besides, the Activity (at Cannabinoid receptor 1 [3]; in assay [4]) was < 30% in each case.

With `CCc1c(C(=O)NCCc2cccc(O)c2)[nH]c2ccc(Cl)cc12`, the IC50 on Cannabinoid receptor 1 [1] was > 10000 nM. In addition, the inhibition in assay [2] was -0.1%. Moreover, the Activity (at Cannabinoid receptor 1 [3]; in assay [4]) was < 30% each time.

For `O=C(NCCc1ccc(N2CCCCC2)cc1)c1cc2cc(Cl)ccc2[nH]1`, the half-maximal inhibitory concentration (IC50) on Cannabinoid receptor 1 [1] was determined as 212 nM. The inhibition in assay [2] was determined as 15%. Besides, the Activity (on Cannabinoid receptor 1 [3]; in assay [4]) was < 30% throughout.

As to `CCc1c(C(=O)NCCc2ccc(OC)cc2)[nH]c2ccc(Cl)cc12`, at Cannabinoid receptor 1 [1], the concentration for half-maximal inhibition (IC50) was found to be 2560 nM. Besides, the Activity (on Cannabinoid receptor 1 [3]; in assay [4]) was < 30% in each case.

With `O=C(NCCc1ccc(N2CCCCC2)cc1)c1cc2cc(F)ccc2[nH]1`, at Cannabinoid receptor 1 [1], the IC50 came to 319 nM. For the same molecule, the inhibition in assay [2] amounted to 20.8%. Also, the Activity (at Cannabinoid receptor 1 [3]; in assay [4]) was < 30% in each case.

As for `CCCCCCNc1ccc(CCNC(=O)c2[nH]c3ccc(Cl)cc3c2CC)cc1`, the IC50 at Cannabinoid receptor 1 [1] was 3620 nM. Further, the Activity (on Cannabinoid receptor 1 [3]; in assay [4]) was < 30% throughout.

On to `CCc1c(C(=O)NCCc2ccccc2)[nH]c2ccc(Cl)cc12`, for which, on Cannabinoid receptor 1 [1], the half-inhibitory concentration (IC50) was determined as 3150 nM. Moreover, in assay [2], the inhibition is -6.2%. Also, the Activity (on Cannabinoid receptor 1 [3]; in assay [4]) was < 30% each time.

Turning to `CCc1c(C(=O)NCCc2ccccc2Cl)[nH]c2ccc(Cl)cc12`, on Cannabinoid receptor 1 [1], the 50% inhibitory concentration (IC50) worked out at 5810 nM. In addition, the inhibition in assay [2] came to 28.5%. In addition, the Activity (on Cannabinoid receptor 1 [3]; in assay [4]) was < 30% in each case.

As for `CCCN(CCC)c1ccc(CCNC(=O)c2[nH]c3ccc(Cl)cc3c2CC)cc1`, the half-inhibitory concentration (IC50) at Cannabinoid receptor 1 [1] amounted to 1800 nM. Further, the Activity (on Cannabinoid receptor 1 [3]; in assay [4]) was < 30% throughout.

Consider `Cc1c(C(=O)NCCc2ccc(N3CCCCC3)cc2)[nH]c2ccc(F)cc12`, for which the IC50 on Cannabinoid receptor 1 [1] worked out at 279 nM. The inhibition in assay [2] is -8.2%. Besides, the Activity (on Cannabinoid receptor 1 [3]; in assay [4]) was < 30% in each case.

Regarding `CCc1c(C(=O)NC2CCN(Cc3ccccc3)C2)[nH]c2ccc(Cl)cc12` (configuration not stated), the IC50 on Cannabinoid receptor 1 [1] was 4760 nM. Also, the inhibition in assay [2] was -6.2%. Further, the Activity (at Cannabinoid receptor 1 [3]; in assay [4]) was < 30% in each case.

As to `CCc1c(C(=O)NCCc2cccc(N(C)C)c2)[nH]c2ccc(Cl)cc12`, the IC50 at Cannabinoid receptor 1 [1] was > 10000 nM. In addition, the inhibition in assay [2] was -3.7%.

In the case of `CCN(CC)c1ccc(CCNC(=O)c2[nH]c3ccc(F)cc3c2C)cc1`, the half-maximal inhibitory concentration (IC50) on Cannabinoid receptor 1 [1] stood at 151 nM. Further, the Activity (on Cannabinoid receptor 1 [3]; in assay [4]) was < 30% throughout.

On to `CCc1c(C(=O)N2CCN(c3ccc(Cl)cc3)CC2)[nH]c2ccc(Cl)cc12`, for which the IC50 at Cannabinoid receptor 1 [1] was > 10000 nM. Moreover, the Activity (on Cannabinoid receptor 1 [3]; in assay [4]) was < 30% in each case.

As to `CCc1c(C(=O)NCCc2ccc(N(C)C)cc2)[nH]c2ccc(F)cc12`, the IC50 on Cannabinoid receptor 1 [1] was 205 nM. For the same molecule, the Activity is < 30% at Cannabinoid receptor 1 [3], < 30% in assay [4] and “Dose-dependent effect” at Cannabinoid receptor 1 [5].

On to `CCc1c(C(=O)NCCc2ccc(C(C)(C)C)cc2)[nH]c2ccc(Cl)cc12`, for which the concentration for half-maximal inhibition (IC50) on Cannabinoid receptor 1 [1] was found to be 2430 nM. Besides, the Activity (on Cannabinoid receptor 1 [3]; in assay [4]) was < 30% throughout.

Source of the values: ChEMBL document CHEMBL3399946, “Structure-activity relationships of substituted 1H-indole-2-carboxamides as CB1 receptor allosteric modulators” (Bioorg Med Chem, 2015).
